# Results as given in ChEMBL document CHEMBL3871266, “Synthesis and cytotoxic activity of novel A-ring cleaved ursolic acid derivatives in human non-small cell lung cancer cells” (Eur J Med Chem, 2016).
# pIC50: −log10 of the molar value. The source made the active and inactive calls. The rule behind the calls is not given here.
# Columns and labels:
# [1] = Cytotoxicity against human LKB1-positive NCI-H460 cells assessed as reduction in cell viability measured after 72 hrs by CellTiter-Blue cell viability assay; format: functional, cell-based; details: Homo sapiens, NCI-H460, 72 h; read-out: IC50
# How it was run: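 Monolayer cultures in RPMI-1640 with 10% FBS at 37°C, seeded at 850 (H460 CTR5), 660 (H460 LKB1+/+) or 1780 (H322) cells/well so that the end point reaches 70–80% confluence. Treated 72h; vehicle 0.15% DMSO. CellTiter-Blue added until colour change (50–60, 80–90 or 100–120 min respectively), fluorescence read at 590 nm. IC50 by nonlinear regression; three independent experiments.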
# [2] = Cytotoxicity against human NCI-H460 spheroids expressing CTR5 gene assessed as reduction in cell viability measured after 96 hrs by CellTiter-Glo luminescence viability assay; format: functional, cell-based; details: NCI-H460, 96 h
# How it was run: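 Spheroids grown in round-bottom ultralow-attachment wells, 495 (H460 CTR5) or 650 (H322) cells/well. Drug exposure 96h with DMSO vehicle. CellTiter-Glo added, shaken 20 min, left 10 min, then luminescence read. IC50 by nonlinear regression; three independent experiments.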
# NCI-H460 [3] = experiment: Induction of apoptosis in human NCI-H460 cells expressing CTR5 gene assessed as viable cells at 5 uM measured after 72 hrs by Annexin V-Cy5/propidium iodide staining-based flow cytometry (reference value: 93%); format: functional; details: NCI-H460, 72 h, read-out: Activity
# NCI-H460 [4] = experiment: Induction of apoptosis in human NCI-H460 cells expressing CTR5 gene assessed as late apoptotic cells at 5 uM measured after 72 hrs by Annexin V-Cy5/propidium iodide staining-based flow cytometry (reference value: 3.2%); format: functional
# NCI-H460 [5] = experiment: Induction of apoptosis in human NCI-H460 cells expressing CTR5 gene assessed as necrotic cells at 5 uM measured after 72 hrs by Annexin V-Cy5/propidium iodide staining-based flow cytometry (reference value: 2.1%); format: functional
# NCI-H460 [6] = experiment: Induction of apoptosis in human NCI-H460 cells expressing CTR5 gene assessed as cleaved PARP level at 3 to 5.5 uM measured after 24 hrs by Western blot analysis; format: functional, cell-based
# How it was run: (§1)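 Cells were seeded at 3×10^5 (H460) or 4.2×10^5 (H322) per dish and treated 24h later with DMSO or a concentration series for 24h. Lysed in cold RIPA with phosphatase and protease inhibitors, then sonicated. 30 μg protein run on Bis-Tris gels and transferred to nitrocellulose or PVDF. Detection used infrared secondary antibodies on an Odyssey imager. Signal normalized to β-actin or GAPDH and to DMSO control; three independent experiments.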
# NCI-H460 [7] = experiment: Induction of apoptosis in human NCI-H460 cells expressing CTR5 gene assessed as increase in cleavage of procaspase8 at 3 to 4.5 uM measured after 24 hrs by Western blot analysis; format: functional, cell-based; how it was run: as §1
# NCI-H460 [8] = experiment: Induction of apoptosis in human NCI-H460 cells expressing CTR5 gene assessed as increase in cleavage of procaspase7 at 3 to 5.5 uM measured after 24 hrs by Western blot analysis; format: functional, cell-based; how it was run: as §1
# NCI-H460 [9] = experiment: Induction of apoptosis in human NCI-H460 cells expressing CTR5 gene assessed as decrease in procaspase3 level at 4.5 uM measured after 24 hrs by Western blot analysis; format: functional; set-up: scale not given: the % may be the effect or the level left; how it was run: as §1
# NCI-H322 [10] = experiment: Induction of apoptosis in human NCI-H322 cells assessed as increase in cleaved PARP level at 3 to 5.5 uM measured after 24 hrs by Western blot analysis; format: functional, cell-based; how it was run: as §1
# NCI-H322 [11] = experiment: Induction of apoptosis in human NCI-H322 cells assessed as increase in cleaved caspase7 level at 3 to 5.5 uM measured after 24 hrs by Western blot analysis; format: functional, cell-based; how it was run: as §1
# [12] = Downregulation of Mcl1 long isoform protein expression in human NCI-H460 cells expressing CTR5 gene at 3 to 4.5 uM measured after 24 hrs by Western blot analysis; format: functional, cell-based; how it was run: as §1
# NCI-H460 [13] = experiment: Induction of autophagy in human NCI-H460 cells expressing CTR5 gene assessed as acidic vesicular organelle formation at 3 uM measured after 72 hrs by acridine orange dye based flow cytometry (reference value: 91.2%); format: functional
# NCI-H460 [14] = experiment: Induction of apoptosis in human NCI-H460 cells expressing CTR5 gene assessed as viable cells at 20 uM measured after 72 hrs by Annexin V-Cy5/propidium iodide staining-based flow cytometry (reference value: 94.6%); format: functional; details: NCI-H460, 72 h, read-out: Activity
# NCI-H460 [15] = experiment: Induction of apoptosis in human NCI-H460 cells expressing CTR5 gene assessed as viable cells at 4 uM measured after 72 hrs by Annexin V-Cy5/propidium iodide staining-based flow cytometry (reference value: 94.6%); format: functional; details: NCI-H460, 72 h, read-out: Activity
# NCI-H460 [16] = experiment: Induction of apoptosis in human NCI-H460 cells expressing CTR5 gene assessed as late apoptotic cells at 4 uM measured after 72 hrs by Annexin V-Cy5/propidium iodide staining-based flow cytometry (reference value: 2.7%); format: functional
# NCI-H460 [17] = experiment: Induction of apoptosis in human NCI-H460 cells expressing CTR5 gene assessed as necrotic cells at 4 uM measured after 72 hrs by Annexin V-Cy5/propidium iodide staining-based flow cytometry (reference value: 0.9%); format: functional
# NCI-H460 [18] = experiment: Induction of apoptosis in human NCI-H460 cells expressing CTR5 gene assessed as early apoptotic cells at 4 uM measured after 72 hrs in presence of autophagy inhibitor chloroquine by Annexin V-Cy5/propidium iodide staining-based flow cytometry (reference value: 1.8%); format: functional
# NCI-H460 [19] = experiment: Induction of apoptosis in human NCI-H460 cells expressing CTR5 gene assessed as necrotic cells at 4 uM measured after 72 hrs in presence of autophagy inhibitor chloroquine by Annexin V-Cy5/propidium iodide staining-based flow cytometry (reference value: 0.9%); format: functional
# NCI-H460 [20] = experiment: Increase in lipidation of LC3A/B1 to LC3A/B2 in human NCI-H460 cells expressing CTR5 gene measured after 24 hrs by Western blot analysis; format: functional, cell-based; how it was run: as §1
# NCI-H322 [21] = experiment: Increase in lipidation of LC3A/B1 to LC3A/B2 in human NCI-H322 cells measured after 24 hrs by Western blot analysis; format: functional, cell-based; how it was run: as §1
# [22] = Downregulation of p62 level in human NCI-H322 cells at 3 to 5.5 uM measured after 24 hrs by Western blot analysis; format: functional, cell-based; how it was run: as §1
# [23] = Upregulation of Beclin1 level in human NCI-H460 cells expressing CTR5 gene at 3.5 uM measured after 24 hrs by reverse-phase protein array method relative to control; format: functional, cell-based
# [24] = Upregulation of Atg7 level in human NCI-H460 cells expressing CTR5 gene at 3.5 uM measured after 24 hrs by reverse-phase protein array method relative to control; format: functional, cell-based
# [25] = Upregulation of Atg3 level in human NCI-H460 cells expressing CTR5 gene at 3.5 uM measured after 24 hrs by reverse-phase protein array method relative to control; format: functional, cell-based
# [26] = biological target: Serine/threonine-protein kinase mTOR (Homo sapiens) (UniProt P42345); experiment: Inhibition of mTOR in human NCI-H460 cells expressing CTR5 gene assessed as decrease in S6 phosphorylation at S235/236 site by reverse-phase protein array method relative to control; format: cell-based
# [27] = biological target: Serine/threonine-protein kinase mTOR (Homo sapiens) (UniProt P42345); experiment: Inhibition of mTOR in human NCI-H460 cells expressing CTR5 gene assessed as upregulation of EIF4E pS09 level; format: cell-based
# NCI-H460 [28] = experiment: Induction of autophagy in human NCI-H460 cells expressing CTR5 gene measured after 24 hrs by microarray method; format: functional, cell-based
smiles,measurement,setting,value
C=C(C)[C@@H]1CC[C@]2(C)[C@H](C[C@@H](F)C34OC(=O)[C@@]5(CC[C@@H](C)[C@H](C)[C@@H]35)CC[C@]42C)[C@@]1(C)CCC(=O)NCCC,pIC50,[1],5.36
same,pIC50,[2],5.26
same,viability at 5 µM,NCI-H460 [3],51.9%
same,Activity,NCI-H460 [4],29.1%
same,Activity,NCI-H460 [5],5%
same,Activity,NCI-H460 [6],Active
same,Activity,NCI-H460 [7],Active
same,Activity,NCI-H460 [8],Active
same,Activity,NCI-H460 [9],29%
same,Activity,NCI-H322 [10],Active
same,Activity,NCI-H322 [11],Active
same,Activity,[12],Dose-dependent effect
same,Activity,NCI-H460 [13],88.6%
same,viability at 20 µM,NCI-H460 [14],94.3%
same,viability at 4 µM,NCI-H460 [15],77.4%
same,Activity,NCI-H460 [16],11.5%
same,Activity,NCI-H460 [17],3.6%
same,Activity,NCI-H460 [18],7.6%
same,Activity,NCI-H460 [19],3.6%
same,Activity,NCI-H460 [20],Dose-dependent effect
same,Activity,NCI-H322 [21],Dose-dependent effect
same,Activity,[22],Active
same,Activity,[23],5.6%
same,Activity,[24],4.5%
same,Activity,[25],5.1%
same,inhibition,[26],11.7%
same,inhibition,[27],Active
same,Activity,NCI-H460 [28],Active
